Measurements taken from ChEMBL document CHEMBL1142812, “Synthesis and structure-activity relationship of imidazo[1,2-a]benzimidazoles as corticotropin-releasing factor 1 receptor antagonists” (Bioorg Med Chem Lett, 2005).
pKi: −log10 of the molar value.

Key:
[1] = biological target: T1, Corticotropin-releasing factor receptor 1 (Homo sapiens, UniProt P34998); assay: Binding affinity for human corticotropin releasing factor receptor 1
T1 sequence (P34998 whole entry): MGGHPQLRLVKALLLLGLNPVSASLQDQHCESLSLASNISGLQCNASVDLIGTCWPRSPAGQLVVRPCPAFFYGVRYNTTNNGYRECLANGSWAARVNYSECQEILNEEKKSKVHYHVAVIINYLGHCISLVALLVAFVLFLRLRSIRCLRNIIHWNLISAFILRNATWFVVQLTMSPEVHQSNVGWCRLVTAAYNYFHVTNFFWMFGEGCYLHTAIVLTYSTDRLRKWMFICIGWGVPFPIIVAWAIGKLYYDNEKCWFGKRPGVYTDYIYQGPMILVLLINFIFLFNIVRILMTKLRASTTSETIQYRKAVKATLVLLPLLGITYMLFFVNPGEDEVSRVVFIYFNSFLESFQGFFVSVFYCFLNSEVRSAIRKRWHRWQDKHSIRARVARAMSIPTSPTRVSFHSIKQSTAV

[2] = Bioavailability (dissolved in DMSO) at 10 mg/kg of oral administration in rat was determined; format: ADME, organism-based; details: in vivo
Procedure, shortened: (§1)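 Rats dosed with the compound at 10 mg/kg orally and 2 mg/kg intravenously, in 10/10/80 Cremophor/DMSO/water. Dosing volumes were 3 mL/kg p.o. and 1 mL/kg i.v. Plasma concentrations were followed over time to derive clearance, volume of distribution, terminal half-life, oral AUC and oral bioavailability.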

[3] = Maximum peak plasma concentration (dissolved in DMSO) at 10 mg/kg of p.o. administration in rat was determined; details: po
[4] = Terminal half life (dissolved in DMSO) at 2 mg/kg of intravenous administration in rat was determined; format: ADME, organism-based; set-up: dose 2 mg/kg, route intravenous; details: in vivo; procedure, shortened: as §1
[5] = Terminal half life (dissolved in DMSO) at 2 mg/kg of intravenous administration in rat was determined; details: in vivo
[6] = Volume of distribution (dissolved in DMSO) at 2 mg/kg of intravenous administration in rat was determined; format: ADME, organism-based; set-up: dose 2 mg/kg, route intravenous; details: in vivo; procedure, shortened: as §1
[7] = Plasma clearance (dissolved in DMSO) at 2 mg/kg of intravenous administration in rat was determined; format: ADME, organism-based; set-up: dose 2 mg/kg, route intravenous; procedure, shortened: as §1
[8] = Brain concentration to plasma concentration ratio (dissolved in DMSO) at 2 mg/kg of intravenous administration in rat after 2 h; format: ADME, organism-based; set-up: dose 2 mg/kg, route intravenous; details: brain and plasma, read-out: B/P
Procedure, shortened: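 Compound given intravenously to rats at 2 mg/kg in 10/10/80 Cremophor/DMSO/water at 1 mL/kg. Brain and plasma concentrations were measured at 2 h and expressed as a brain-to-plasma ratio.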

[9] = Plasma clearance (dissolved in DMSO) at 2 mg/kg of intravenous administration in rat was determined
[10] = Volume of distribution (dissolved in DMSO) at 2 mg/kg of […] administration in rat was determined; format: ADME, organism-based; set-up: dose 2 mg/kg; details: in vivo
[11] = Mean plasma area under curve (dissolved in DMSO) at 10 mg/kg of oral administration in rat was determined; format: ADME, organism-based; set-up: dose 10 mg/kg, route oral; procedure, shortened: as §1

| Structure (SMILES) | pKi [1] | also measured |
| --- | --- | --- |
| CCN(CCC1CC1)Cc1c(C(F)(F)F)nc2n(-c3c(C)cc(C)cc3C)c3ccccc3n12 | 5.85 | – |
| C=CCN(CC=C)Cc1c(C(F)(F)F)nc2n(-c3c(C)cc(C)cc3C)c3ccccc3n12 | 6.86 | – |
| CCCN(CCc1ccccc1)Cc1c(C(F)(F)F)nc2n(-c3ccc(C(C)C)cc3Br)c3ccccc3n12 | 6.39 | – |
| CCCN(CC1CC1)C(=O)c1c(C)nc2n(-c3c(C)cc(C)cc3C)c3ccccc3n12 | 6.44 | – |
| CCCN(CC1CC1)C(=O)c1c(C(F)(F)F)nc2n(-c3c(C)cc(C)cc3C)c3ccccc3n12 | 5.45 | – |
| CCCCN(Cc1ccccc1)Cc1c(C(F)(F)F)nc2n(-c3c(C)cc(C)cc3C)c3ccccc3n12 | 5.11 | – |
| CCCN(CCc1ccccc1)Cc1c(C(F)(F)F)nc2n(-c3c(C)cc(C)cc3C)c3ccccc3n12 | 6.60 | – |
| Cc1cc(C)c(-n2c3ccccc3n3c(CN(CCc4ccccc4)CC(F)(F)F)c(C(F)(F)F)nc23)c(C)c1 | 6.13 | – |
| CCCN(CC1CC1)C(=O)c1c(CC)nc2n(-c3c(C)cc(C)cc3C)c3ccccc3n12 | 6.24 | – |
| Cc1cc(C)c(-n2c3ccccc3n3c(CN(CCC4CC4)CCC(F)(F)F)c(C(F)(F)F)nc23)c(C)c1 | 6.34 | – |
| CCCN(Cc1c(C(F)(F)F)nc2n(-c3c(C)cc(C)cc3C)c3ccccc3n12)CC1CC1 | 7.64 | bioavailability [2]: 35%; Cmax [3]: 2380 ng/mL; half-life [4]: 4.1 h; half-life [5]: 4.1 h; Vd [6]: 0.6 L/kg; clearance [7]: 5.1 mL/min/kg; Kp at 2 h [8]: 0.03; CL/F [9]: 5.1 mL/min/kg; Vd [10]: 0.6 L/kg; AUC [11]: 11400 ng·h/mL |
| Cc1cc(C)c(-n2c3ccccc3n3c(CN(CC4CCC4)CC(F)(F)F)c(C(F)(F)F)nc23)c(C)c1 | 7.28 | – |
| CCCN(CCC(F)(F)F)Cc1c(C(F)(F)F)nc2n(-c3c(C)cc(C)cc3C)c3ccccc3n12 | 7.17 | – |
| CCCN(Cc1c(C)nc2n(-c3c(C)cc(C)cc3C)c3ccccc3n12)CC1CC1 | 7.70 | – |
| CCCN(CC1CC1)C(=O)c1c(CC)nc2n(-c3c(C)cc(C)cc3C)c3ccc(F)cc3n12 | 6.03 | – |
| Cc1cc(C)c(-n2c3ccccc3n3c(CN(CCC(F)(F)F)CC(F)(F)F)c(C(F)(F)F)nc23)c(C)c1 | 6.54 | – |
| CCCN(CCc1ccccc1)Cc1c(C(F)(F)F)nc2n(-c3ccc(Cl)cc3Cl)c3ccccc3n12 | 5.80 | – |
| CCN(Cc1ccccc1)Cc1c(C(F)(F)F)nc2n(-c3c(C)cc(C)cc3C)c3ccccc3n12 | 5.56 | – |
| CCCN(Cc1c(CC)nc2n(-c3c(C)cc(C)cc3C)c3ccc(F)cc3n12)CC1CC1 | 6.82 | – |
| CC(C)c1ccc(-n2c3ccccc3n3c(CN(CC4CC4)CC4CC4)c(C(F)(F)F)nc23)c(Br)c1 | 7.27 | – |
| Cc1cc(C)c(-n2c3ccccc3n3c(CN(C)Cc4ccccc4)c(C(F)(F)F)nc23)c(C)c1 | 6.24 | – |

| Structure (SMILES) | pKi [1] | also measured |
| --- | --- | --- |
| Cc1cc(C)c(-n2c3ccccc3n3c(CN(CC4CC4)CC(F)(F)F)c(C(F)(F)F)nc23)c(C)c1 | 8.15 | – |
| CCCN(Cc1c(C(F)(F)F)nc2n(-c3c(C)cc(C)cc3C)c3ccccc3n12)CC(F)(F)F | 7.12 | – |
| Cc1cc(C)c(-n2c3ccccc3n3c(CN(CC4CC4)CC4CC4)c(C(F)(F)F)nc23)c(C)c1 | 7.96 | – |
| Cc1cc(C)c(-n2c3ccccc3n3c(CN(CC4CC4)CC(F)(F)C(F)(F)F)c(C(F)(F)F)nc23)c(C)c1 | 7.47 | – |
| Cc1cc(C)c(-n2c3ccccc3n3c(CN(CCC4CC4)CC(F)(F)F)c(C(F)(F)F)nc23)c(C)c1 | 6.19 | – |
| CCCCN(CC)Cc1c(C(F)(F)F)nc2n(-c3c(C)cc(C)cc3C)c3ccccc3n12 | 6.15 | – |
| Cc1cc(C)c(-n2c3ccccc3n3c(CN(CCC(F)(F)F)CC4CC4)c(C(F)(F)F)nc23)c(C)c1 | 7.89 | – |
| CCCN(Cc1c(CC)nc2n(-c3c(C)cc(C)cc3C)c3ccccc3n12)CC1CC1 | 7.68 | – |
| Cc1cc(C)c(-n2c3ccccc3n3c(CN(CCc4ccccc4)CCC(F)(F)F)c(C(F)(F)F)nc23)c(C)c1 | 6.21 | – |
| FC(F)(F)c1nc2n(-c3ccc(Cl)cc3Cl)c3ccccc3n2c1CN(CC1CC1)CC1CC1 | 6.62 | – |
| CCCN(Cc1c(C(F)(F)F)nc2n(-c3ccc(C(C)C)cc3Br)c3ccccc3n12)CC1CC1 | 6.82 | – |
| CCCN(Cc1ccccc1)Cc1c(C(F)(F)F)nc2n(-c3c(C)cc(C)cc3C)c3ccccc3n12 | 5.39 | – |
| CCCN(Cc1c(C(F)(F)F)nc2n(-c3ccc(Cl)cc3Cl)c3ccccc3n12)CC1CC1 | 6.43 | – |
| Cc1cc(C)c(-n2c3ccccc3n3c(CN(CCc4ccccc4)CCc4ccccc4)c(C(F)(F)F)nc23)c(C)c1 | 6.48 | – |
| CCCN(Cc1c(C(F)(F)F)nc2n(-c3c(C)cc(C)cc3C)c3ccccc3n12)CC(F)(F)C(F)(F)F | 7.12 | – |
| CCCN(CCC1CC1)Cc1c(C(F)(F)F)nc2n(-c3c(C)cc(C)cc3C)c3ccccc3n12 | 6.44 | – |
| CCCN(Cc1c(C(F)(F)F)nc2n(-c3c(C)cc(C)cc3C)c3ccccc3n12)CC1CCC1 | 7.59 | – |
| CCCN(CC1CC1)C(=O)c1c(C)nc2n(-c3c(C)cc(C)cc3C)c3ccc(F)cc3n12 | 5.93 | – |
| CCN(Cc1c(C(F)(F)F)nc2n(-c3c(C)cc(C)cc3C)c3ccccc3n12)CC1CC1 | 7.55 | – |
| CCCN(Cc1c(C)nc2n(-c3c(C)cc(C)cc3C)c3ccc(F)cc3n12)CC1CC1 | 7.23 | – |
